Measurements from PubChem BioAssay.
Calls of active or inactive are those of the source.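 Rule for the calls, unless noted: active = compounds giving at least 50% inhibition in the cell-based MKP-3 phosphatase rescue imaging test; inactive = the rest.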

Legend:
[1] = inhibitors of TNFa-induced NFkB p65 translocation, primary screen, imaging, HUVEC, MLSMR starter and 10KST1 sets (AID 438;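 active = inhibition above 20% together with a positive visual image hit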;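 note: compound added about 3h40 before a 20 min TNFalpha stimulation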;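 for inhibition: signal is the nuclear over cytoplasmic p65 intensity ratio per well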); conditions: HUVEC TNFa-induced p65 nuclear translocation; cell count: measured here: nuclei count (cytotoxicity indicator), at 2.08 µM; inhibition: at 2 µM, stronger effect = higher value, 0% TNFa-plus-vehicle, 100% no-TNFa wells
[2] = endothelial E-selectin expression blockers – imaging, HUVEC, immunofluorescence, MLSMR starter and 10KST1 sets, primary screen (AID 487;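 active = visually confirmed hit in the image check and inhibition above 20%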;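 for inhibition: signal is fraction of cell area covered by stained E-selectin grains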;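 for nuclei count: 100% = median nuclei count of all wells on the same plate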); conditions: HUVEC TNFalpha-induced E-selectin immunofluorescence imaging, at 2 µM; inhibition: stronger effect = higher value; nuclei count: measured here: cell number, toxicity
[3] = Primary imaging screen for DUSP6 inhibitors that restore phospho-Erk in transfected HeLa cells, chemical complementation (AID 609); conditions: HeLa MKP-3 transfected, phospho-Erk imaging KS statistic, at 10 µM, cells stimulated with TPA for 15 min;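 for inhibition: phospho-Erk level distribution per well compared with pooled transfected vehicle control wells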
[4] = target: Dual specificity protein phosphatase 6 (Homo sapiens) (UniProt Q16828); experiment: as above; conditions: HeLa MKP-3 transfected, phospho-Erk imaging KS statistic; at 10 µM; stronger effect = higher value; cells stimulated with TPA for 15 min
Dual specificity protein phosphatase 6 (Homo sapiens), sequence (Q16828 whole entry, looked up): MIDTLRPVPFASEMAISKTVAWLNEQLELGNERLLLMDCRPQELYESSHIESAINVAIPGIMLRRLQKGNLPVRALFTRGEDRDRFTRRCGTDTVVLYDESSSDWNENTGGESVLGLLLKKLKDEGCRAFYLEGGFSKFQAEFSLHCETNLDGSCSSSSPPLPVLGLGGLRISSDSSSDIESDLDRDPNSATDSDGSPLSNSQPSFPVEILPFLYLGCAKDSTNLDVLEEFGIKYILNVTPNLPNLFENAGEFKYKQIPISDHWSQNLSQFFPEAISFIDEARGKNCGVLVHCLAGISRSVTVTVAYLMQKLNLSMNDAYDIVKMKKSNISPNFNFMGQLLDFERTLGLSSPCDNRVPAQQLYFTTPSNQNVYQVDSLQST

[5] = target: Voltage-gated potassium channel subunit beta-2 (Rattus norvegicus) (UniProt P62483); experiment: inhibitors of rat Kvbeta2 reductase activity – biochemical, NADPH fluorescence, primary screen (AID 622;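 active = fluorescence slope higher than the sample average by over 3 SD, cut at about -0.22 in these data, passing the limit was not always enough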;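 note: slope of raw intensity against log time taken from 70 to 1610 s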); conditions: recombinant KvBeta, 4-cyanobenzaldehyde reduction, at 10 µM, stronger effect = higher value
Voltage-gated potassium channel subunit beta-2 (Rattus norvegicus), sequence (P62483 whole entry, looked up): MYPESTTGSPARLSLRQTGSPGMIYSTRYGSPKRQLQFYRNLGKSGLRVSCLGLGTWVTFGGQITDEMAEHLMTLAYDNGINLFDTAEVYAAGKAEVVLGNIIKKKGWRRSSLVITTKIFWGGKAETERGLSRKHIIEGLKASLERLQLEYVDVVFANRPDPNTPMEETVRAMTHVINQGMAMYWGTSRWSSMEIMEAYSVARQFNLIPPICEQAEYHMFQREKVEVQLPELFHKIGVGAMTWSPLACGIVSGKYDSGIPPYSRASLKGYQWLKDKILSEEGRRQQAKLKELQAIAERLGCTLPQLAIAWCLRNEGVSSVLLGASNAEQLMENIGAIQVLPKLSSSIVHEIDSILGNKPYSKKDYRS

[6] = target: Voltage-gated potassium channel subunit beta-2 (Rattus norvegicus) (UniProt P62483); experiment: enhancers of rat Kvbeta2 NADPH turnover – biochemical, NADPH fluorescence, primary screen (AID 623;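 active = NADPH fluorescence slope more negative than the mean of all samples by about 3 SD, 99.7% confidence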;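 note: fluorescence intensity change per second fitted from 20 to 320 s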); conditions: Recombinant KvBeta, NADPH fluorescence decrease slope, 10 min; at 10 µM; stronger effect = lower value
[7] = target: Alpha-2C adrenergic receptor (Homo sapiens) (UniProt P18825); experiment: compounds altering alpha2C-coupled GIRK flux – cell-based, HEK293 alpha2C/GIRK1/2, thallium flux, primary screen (AID 624;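 active = fluorescence slope after compound addition differing from the mean of all screened samples at 99.7% confidence, in either direction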;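 note: slope of fluorescence ratio to pre-addition baseline per second over 15 to 24 s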); conditions: thallium flux BTC fluorescence, at 10 µM, actives lie on both sides
Alpha-2C adrenergic receptor (Homo sapiens), sequence (P18825 whole entry, looked up): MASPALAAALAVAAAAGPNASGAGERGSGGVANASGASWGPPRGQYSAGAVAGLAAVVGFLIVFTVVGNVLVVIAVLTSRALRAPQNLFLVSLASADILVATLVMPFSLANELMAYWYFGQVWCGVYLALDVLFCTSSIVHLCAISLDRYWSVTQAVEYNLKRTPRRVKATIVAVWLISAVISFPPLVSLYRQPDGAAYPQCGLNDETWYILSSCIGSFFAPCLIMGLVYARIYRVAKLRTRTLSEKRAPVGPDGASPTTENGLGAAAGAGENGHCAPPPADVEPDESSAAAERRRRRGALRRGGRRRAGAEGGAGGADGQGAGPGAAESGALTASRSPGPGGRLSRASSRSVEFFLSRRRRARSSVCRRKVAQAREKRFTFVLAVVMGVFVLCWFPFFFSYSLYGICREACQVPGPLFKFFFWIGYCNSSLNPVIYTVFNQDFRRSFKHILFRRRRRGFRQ

[8] = inhibitors of larval lipid processing in zebrafish, primary screen, whole organism, PED6 fluorescence, gall bladder and intestine (AID 686;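 active = a full or partial loss of lipid-probe fluorescence in the fish gall bladder, intestine or both, judged by eye; inactive = no fluorescence loss, or compound toxic to the fish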;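 note: larvae 5 to 7 days old with five fish per well; signal comes from phospholipase A2 cleavage of quenched PED6 carried via bile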); conditions: Zebrafish larvae PED6 lipid processing, fluorescence scoring; screened at 20 µM (by protocol)
Procedure, shortened: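 Incubation: overnight exposure of larvae to compound plus PED6 / Test system: live zebrafish larvae aged 5-7 days, whole organism / Amount: 5 larvae per well / Read-out basis: visual per-well fluorescence inhibition score / Signal: visual fluorescence microscopy scoring of gall bladder, gut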

[9] = loss of swimming-algae plug formation – whole organism, Chlamydomonas reinhardtii, WT vs cilia-less mutant, absorbance, 96-well, primary screen (AID 463189;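 active = inhibition at or above 50% relative to wild type and mutant plate controls; inactive = inhibition below 50%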;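 note: 0% = wild type cc124 cells in DMSO and 100% = ciliumless bld1 mutant cells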); conditions: Chlamydomonas reinhardtii gravitaxis, OD600 absorbance, 2 days; at 10 µM; stronger effect = higher value
[10] = measured here: cell density z-score
[11] = measured here: nuclear c-Myc green intensity z-score
[12] = measured here: nuclear pErk red intensity z-score, stronger effect = higher value

Structure (SMILES)	cell count [1]	inhibition [1]	inhibition [2]	nuclei count [2]	z-score [3, 10]	z-score [3, 11]	z-score [3, 12]	inhibition [4]	fluorescence slope [5]	NADPH fluorescence slope [6]	slope [7]	outcome [8]	inhibition [9]
COC(=O)c1ccccc1NC=C1C(=O)OC2(CCCCC2)OC1=O	343	-9% (inactive)	27.4% (inactive)	86.4%	-1.26	-1.2	-0.313	1.42% (inactive)	-0.443 (inactive)	-1.9e-05 (inactive)	0.00691 (inactive)	inactive	46.5% (inactive)
CC1CN(C2CCN(S(=O)(=O)Cc3ccccc3)CC2)CC(C)O1 (stereo not given)	355	-15.2% (inactive)	-254% (inactive)	179%	0.356	0.313	0.176	5.57% (inactive)	-0.391 (inactive)	-1.6e-05 (inactive)	0.00538 (inactive)	inactive	32.6% (inactive)
CC(O)Cn1ccccc1=N (stereo not given)	352	-2% (inactive)	-146% (inactive)	105%	0.162	-0.0061	0.0768	-2.29% (inactive)	-0.293 (inactive)	7.7e-06 (inactive)	0.00523 (inactive)	inactive	21.9% (inactive)
COc1ccc(-c2cn3ccsc3n2)cc1	536	-3% (inactive)	-235% (inactive)	197%	-1.31	-1.4	1.15	-8.95% (inactive)	-0.478 (inactive)	-0.000227 (inactive)	0.00481 (inactive)	inactive	-19.1% (inactive)
Cc1ccc(C)n1Cc1ccc(C(=O)O)cc1	645	1.9% (inactive)	-32.8% (inactive)	154%	1.01	0.014	-0.0334	-6.86% (inactive)	-0.401 (inactive)	-4.4e-05 (inactive)	0.00514 (inactive)	inactive	-3.17% (inactive)
Fc1ccc2[nH]c3c(N4CCN(Cc5ccc6c(c5)OCO6)CC4)ncnc3c2c1	523	-4.5% (inactive)	-93.3% (inactive)	169%	0.499	0.133	-0.391	-1.12% (inactive)	-0.311 (inactive)	3.2e-05 (inactive)	0.00448 (inactive)	inactive; toxic	58.4% (active)
Cc1nc(N2CCOCC2)c(C#N)c2c1COC(C)(C)C2	582	-0.2% (inactive)	-43.9% (inactive)	99.8%	-1.02	1	-1.11	3.66% (inactive)	-0.521 (inactive)	-4.3e-05 (inactive)	0.00501 (inactive)	inactive	-6.08% (inactive)
CCOc1ccc(-n2c(SCc3ccc(C#N)cc3)nnc2-c2cccnc2)cc1	343	-6% (inactive)	6.3% (inactive)	157%	0.958	-0.128	0.447	13.4% (inactive)	-0.421 (inactive)	-0.00013 (inactive)	0.00481 (inactive)	inactive	-11.3% (inactive)
COCCOC(=O)C1=C(C)NC(SCC(=O)NC(C)(C)C)=C(C#N)C1c1ccco1 (stereo not given)	364	-11.5% (inactive)	-124% (inactive)	121%	0.297	-0.0811	-0.28	7.48% (inactive)	-0.397 (inactive)	-4e-05 (inactive)	0.00427 (inactive)	inactive; toxic	27.7% (inactive)
COc1cc(=O)n2c(-c3ccccc3)csc2n1	628	0% (inactive)	-58.9% (inactive)	153%	-1.46	1.4	0.777	13.2% (inactive)	-0.465 (inactive)	-0.000258 (inactive)	0.00547 (inactive)	inactive	5.32% (inactive)
CCOC(=O)c1[nH]c2cc3c(cc2c1NC(=O)CN1CCC(C)CC1)OCO3	554	-1.1% (inactive)	-6.5% (inactive)	155%	-0.767	1.52	-0.0577	1.6e-07% (inactive)	-0.27 (inactive)	6.7e-06 (inactive)	0.00467 (inactive)	inactive	-6.78% (inactive)
Cn1nccc1C(=O)Nc1ccccc1C(=O)O	640	-1.2% (inactive)	16% (inactive)	170%	1.93	-0.909	-0.448	11.4% (inactive)	-0.449 (inactive)	-0.000369 (inactive)	0.00518 (inactive)	inactive	15.5% (inactive)
CCCCCCOC(=O)CCn1[nH]c(=O)c2ccccc2c1=O	547	-12.2% (inactive)	-119% (inactive)	136%	0.183	-0.855	0.203	7.93% (inactive)	-0.492 (inactive)	-6.3e-05 (inactive)	0.0065 (inactive)	inactive	27.6% (inactive)
CC1(C)Cc2c(c(-c3ccccc3)nc3[nH][nH]c(=O)c23)CO1	666	-17.1% (inactive)	-370% (inactive)	162%	0.742	-0.0557	0.36	-3.98% (inactive)	-0.513 (inactive)	-7.2e-05 (inactive)	0.00403 (inactive)	inactive	21% (inactive)
CCCOc1cccc(C2C(C(=O)c3ccc(C)o3)=C(O)C(=O)N2CCCN(C)C)c1 (stereo not given)	432	3.5% (inactive)	48.5% (inactive)	77.5%	-0.596	-1.82	0.0129	-11.9% (inactive)	-0.45 (inactive)	-9.1e-06 (inactive)	0.00522 (inactive)	inactive	-2.38% (inactive)
CCOC(=O)C1CCCN(c2nc3ccccc3nc2C(C#N)C(=O)OC(C)C)C1 (stereo not given)	547	-8.3% (inactive)	14.3% (inactive)	143%	-1.02	0.486	-0.3	-7.86% (inactive)	-0.504 (inactive)	-3.6e-05 (inactive)	0.00207 (inactive)	inactive	25.2% (inactive)
CCCCC(C(=O)O)C(C)CC(=O)Nc1cccc(C(=O)O)c1 (stereo not given)	630	-4.4% (inactive)	-102% (inactive)	176%	0.159	-1.73	0.323	18.6% (inactive)	-0.486 (inactive)	-0.000152 (inactive)	0.00384 (inactive)	inactive	0.959% (inactive)
C=C(C)CN1CCN(c2c(CCC#N)c(C)c(C#N)c3nc4ccccc4n23)CC1	553	-17.5% (inactive)	-77% (inactive)	159%	-0.509	-0.729	-0.345	-4.27% (inactive)	-0.00664 (inactive)	-2.3e-06 (inactive)	0.00756 (inactive)	inactive	17.9% (inactive)
Cn1c(NCc2ccco2)nc2c1c(=O)n(Cc1ccc(Cl)c(Cl)c1)c(=O)n2C	615	-3.6% (inactive)	-47.4% (inactive)	147%	-0.044	0.293	1.11	-1.12% (inactive)	-0.511 (inactive)	-6.1e-05 (inactive)	0.00544 (inactive)	inactive	48.3% (inactive)
CC1CCc2cc(F)cc3c(O)c(C(=O)NCc4ccco4)c(=O)n1c23 (stereo not given)	531	-4.5% (inactive)	-39.2% (inactive)	138%	-0.138	1.87	-4.17	5.26% (inactive)	-0.329 (inactive)	4e-05 (inactive)	0.00603 (inactive)	inactive	6.44% (inactive)
